≈ marks a conversion by molar mass, not a printed value.
Key:
Candida albicans [1] = assay: In vitro minimum potentiation concentration to achieve an 8-fold reduction in fluconazole MIC against Candida albicans strain YEM15 (overexpressing both CDR1 and CDR2); format: functional
Summary of the method: (§1)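 Checkerboard assay in RPMI 1640 following the NCCLS M27-A broth dilution method. Fluconazole MIC was measured with and without varying concentrations of efflux pump inhibitor. MPC8 is the lowest inhibitor concentration giving an 8-fold reduction in fluconazole MIC. Some analogues were tested only in an abbreviated format: inhibitor concentration varied at fixed fluconazole of 1/8 and 1/32 MIC.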

Nakaseomyces glabratus [2] = assay: In vitro minimum potentiation concentration to achieve an 8-fold reduction in fluconazole MIC against Candida glabrata strain YEM19 (overexpressing both CgDR1 and CgDR2); format: functional; summary of the method: as §1
Candida albicans [3] = assay: In vitro minimum inhibitory concentration against Candida albicans; format: functional
Summary of the method: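 C. albicans YEM15 (over-expresses CDR1 and CDR2) tested by broth dilution in RPMI 1640 following NCCLS reference method M27-A. The compound was tested alone, without fluconazole, across a range of concentrations, and the MIC was read as intrinsic antifungal activity.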

Candida albicans [4] = assay: In vitro concentration to inhibit Candida albicans CDR1 transporter gene over-expressed in Saccharomyces cerevisiae strain YEM172; format: functional, organism-based
Summary of the method: (§2)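 Yeast strains over-expressing single pumps, inoculum 10^4 cells, incubated at 30 °C in YPD. Inhibitor concentration was varied against one fixed fluconazole concentration. That concentration was the geometric mean of the test strain's fluconazole MIC and that of the parent pump-deleted strain; for YEM172 it was 8 µg/ml.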

Candida albicans [5] = assay: In vitro concentration to inhibit Candida albicans CDR2 transporter gene over-expressed in Saccharomyces cerevisiae strain YEM171; format: functional, organism-based; summary of the method: as §2
Nakaseomyces glabratus [6] = assay: In vitro concentration to inhibit Candida glabrata CgCDR1 transporter gene over-expressed in Saccharomyces cerevisiae strain Y170; format: functional, organism-based; summary of the method: as §2
Nakaseomyces glabratus [7] = assay: In vitro concentration to inhibit Candida glabrata CgCDR2 transporter gene over-expressed in Saccharomyces cerevisiae strain Y218; format: functional, organism-based; summary of the method: as §2
Saccharomyces cerevisiae [8] = assay: In vitro concentration required to inhibit 80% growth of Saccharomyces cerevisiae strain YEM139 (PDR5 deleted) after 48 h; format: functional
Candida albicans [9] = assay: In vitro concentration required against Candida albicans strain YEM 15; format: functional
Saccharomyces cerevisiae [10] = assay: In vitro concentration required to inhibit 80% growth of Saccharomyces cerevisiae strain Y170 (CgCDR1 over-expressed) after 48 h; format: functional
Saccharomyces cerevisiae [11] = assay: In vitro concentration required to inhibit 80% growth of Saccharomyces cerevisiae strain Y218 (CgCDR2 over-expressed) after 48 h; format: functional
Saccharomyces cerevisiae [12] = assay: In vitro concentration required to inhibit 80% growth of Saccharomyces cerevisiae strain YEM171 (CDR2 over-expressed) after 48 h; format: functional
Saccharomyces cerevisiae [13] = assay: In vitro concentration required to inhibit 80% growth of Saccharomyces cerevisiae strain YEM172 (CDR1 over-expressed) after 48 h; format: functional

SMILES	MPC8 (Candida albicans [1]) [µg/mL]	MPC8 (Nakaseomyces glabratus [2]) [µg/mL]	further results
COc1cccc(N(C(=O)Nc2ccc(F)cc2)C(C)c2nc3ccccc3c(=O)n2N2CCN(C)CC2)c1 (configuration not stated)	16	>32	
COc1ccc(N(C(=O)NC(C)C)C(C)c2nc3ccccc3c(=O)n2N2CCN(C)CC2)c(OC)c1 (configuration not stated)	>32	>32	
COc1ccc(N(C(=O)Nc2ccc(F)cc2)C(C)c2nc3ccc(OC)cc3c(=O)n2N2CCN(C)CC2)c(OC)c1 (configuration not stated)	0.5	2	
COc1ccc(N(C(=O)Nc2nc3ccccc3s2)C(C)c2nc3ccccc3c(=O)n2N2CCN(C)CC2)c(OC)c1 (configuration not stated)	2	16	
COc1ccc(N(C(=O)NS(=O)(=O)c2ccc(Cl)cc2)C(C)c2nc3ccccc3c(=O)n2N2CCN(C)CC2)c(OC)c1 (configuration not stated)	>32	>32	
COc1ccc(N(C(=O)Nc2ccc(F)cc2)C(C)c2nc3ccc(O)cc3c(=O)n2N2CCN(C)CC2)c(OC)c1 (configuration not stated)	16	1	
COc1ccc(N(C(=O)Nc2ccccc2Cl)C(C)c2nc3ccccc3c(=O)n2N2CCN(C)CC2)c(OC)c1 (configuration not stated)	>32	>32	
COc1ccc(N(C(=O)Nc2ccc(C)cc2)C(C)c2nc3ccccc3c(=O)n2N2CCN(C)CC2)c(OC)c1 (configuration not stated)	16	4	
COc1ccc(N(C(=O)Nc2ccc(F)cc2)C(C)c2nc3cc(Cl)ccc3c(=O)n2N2CCN(C)CC2)c(OC)c1 (configuration not stated)	0.12	0.5	
CC(c1nc2ccccc2c(=O)n1N1CCN(C)CC1)N(C(=O)Nc1ccc(F)cc1)c1ccc(OCC2CC2)cc1OCC1CC1 (configuration not stated)	4	2	MIC (Candida albicans [3]): 32 µg/mL (≈ 49.9 µM)
COc1ccc(N(C(=O)Nc2ccc(F)cc2)[C@H](C)c2nc3cc(F)ccc3c(=O)n2N2CCN(C)CC2)c(OC)c1	>32	>32	IC50 (Candida albicans [4]): > 32 µg/mL; IC50 (Candida albicans [5]): > 32 µg/mL; IC50 (Nakaseomyces glabratus [6]): > 32 µg/mL; IC50 (Nakaseomyces glabratus [7]): > 32 µg/mL
COc1ccc(N(C(=O)Nc2ccc(F)cc2)C(C)c2nc3c(OC)cccc3c(=O)n2N2CCN(C)CC2)c(OC)c1 (configuration not stated)	8	8	
COc1ccc(N(C(=O)Nc2ccc(F)cc2)C(C)c2nc3ccc(F)cc3c(=O)n2N2CCN(C)CC2)c(OC)c1 (configuration not stated)	1	2	
COc1ccc(N(C(=O)Nc2ccc(F)cc2)C(C)c2nc3ccc(C)cc3c(=O)n2N2CCN(C)CC2)c(OC)c1 (configuration not stated)	0.5	4	
COc1ccc(N(C(=O)Nc2ccc(F)cc2)C(C)c2nc3ccccc3c(=O)n2N2CCN(C)CC2)c(OC)c1 (configuration not stated)	4	4	
COc1ccc(N(C(=O)Nc2cccc(Cl)c2)C(C)c2nc3ccccc3c(=O)n2N2CCN(C)CC2)c(OC)c1 (configuration not stated)	1	4	
COc1ccc(N(C(=O)Nc2ccc(F)cc2)C(C)c2nc3ccc(OCC(N)=O)cc3c(=O)n2N2CCN(C)CC2)c(OC)c1 (configuration not stated)	>32	>32	
COc1ccc(N(C(C)c2nc3ccccc3c(=O)n2N2CCN(C)CC2)S(=O)(=O)c2ccc(Cl)cc2)c(OC)c1 (configuration not stated)	32	>32	
CC(c1nc2ccccc2c(=O)n1N1CCN(C)CC1)N(C(=O)Nc1ccc(F)cc1)c1ccccc1 (configuration not stated)	>32	>32	
CCC(=O)Oc1ccc2nc(C(C)N(C(=O)Nc3ccc(F)cc3)c3ccc(OC)cc3OC)n(N3CCN(C)CC3)c(=O)c2c1 (configuration not stated)	4	4	
COc1cc(OC)c(N(C(=O)Nc2ccc(F)cc2)C(C)c2nc3ccccc3c(=O)n2N2CCN(C)CC2)c(OC)c1 (configuration not stated)	>32	>32	

SMILES	MPC8 (Candida albicans [1]) [µg/mL]	MPC8 (Nakaseomyces glabratus [2]) [µg/mL]	further results
CC(c1nc2ccccc2c(=O)n1N1CCN(C)CC1)N(C)C(=O)Nc1ccc(F)cc1 (configuration not stated)	>32	>32	
COc1ccc(N(C(=O)c2ccccc2Cl)C(C)c2nc3ccccc3c(=O)n2N2CCN(C)CC2)c(OC)c1 (configuration not stated)	4	>32	
COc1ccc(N(C(=O)Nc2ccccc2)C(C)c2nc3ccccc3c(=O)n2N2CCN(C)CC2)c(OC)c1 (configuration not stated)	16	16	
COc1ccc(N(C(=O)Nc2ccc(F)cc2)C(C)c2nc3ccccc3c(=O)n2N2CCN(C)CC2)cc1 (configuration not stated)	8	32	
Cc1ccc(N(C(=O)Nc2ccc(F)cc2)C(C)c2nc3ccccc3c(=O)n2N2CCN(C)CC2)c(C)c1 (configuration not stated)	8	>32	
COc1ccc(NC(C)c2nc3ccccc3c(=O)n2N2CCN(C)CC2)c(OC)c1 (configuration not stated)	>32	>32	
COc1ccc(NC(=O)N(c2ccc(OC)cc2OC)C(C)c2nc3ccccc3c(=O)n2N2CCN(C)CC2)cc1 (configuration not stated)	16	2	
COc1ccc(N(C(=O)Nc2ccc(F)cc2)C(C)c2nc3ccccc3c(=O)n2N2CCN(C)CC2)cc1OC (configuration not stated)	>32	>32	
COc1ccc(N(C(=O)Nc2ccc(Cl)cc2)C(C)c2nc3ccccc3c(=O)n2N2CCN(C)CC2)c(OC)c1 (configuration not stated)	2	1	
CC(c1nc2ccccc2c(=O)n1N1CCN(C)CC1)N(C(=O)Nc1ccc(F)cc1)c1ccc(F)cc1F (configuration not stated)	8	32	
COc1cc(N(C(=O)Nc2ccc(F)cc2)C(C)c2nc3ccccc3c(=O)n2N2CCN(C)CC2)cc(OC)c1OC (configuration not stated)	8	>32	
COc1ccccc1N(C(=O)Nc1ccc(F)cc1)C(C)c1nc2ccccc2c(=O)n1N1CCN(C)CC1 (configuration not stated)	>32	>32	
COc1ccc(N(C(=O)Nc2ccc(F)cc2)[C@@H](C)c2nc3cc(F)ccc3c(=O)n2N2CCN(C)CC2)c(OC)c1	0.25	0.5	IC50 (Candida albicans [4]): 0.5 µg/mL (≈ 0.864 µM); IC50 (Candida albicans [5]): 16 µg/mL (≈ 27.7 µM); IC50 (Nakaseomyces glabratus [6]): 2 µg/mL (≈ 3.46 µM); IC50 (Nakaseomyces glabratus [7]): 32 µg/mL (≈ 55.3 µM)
COc1ccc(N(C(=O)Nc2ccc(F)cc2)C(C)c2nc3cc(F)ccc3c(=O)n2N2CCN(C)CC2)c(OC)c1 (configuration not stated)	0.5	1	
COc1ccc(N(C(=O)Nc2ccc(F)cc2)C(C)c2nc3cc(F)c(F)cc3c(=O)n2N2CCN(C)CC2)c(OC)c1 (configuration not stated)	0.12	0.5	
COc1ccc(N(C(=O)c2ccc(Cl)cc2)C(C)c2nc3ccccc3c(=O)n2N2CCN(C)CC2)c(OC)c1 (configuration not stated)	4	>32	
OC(Cn1cncn1)(Cn1cncn1)c1ccc(F)cc1F [FLUCONAZOLE]			MIC (Saccharomyces cerevisiae [8]): 0.5 µg/mL (≈ 1.63 µM); MIC (Candida albicans [9]): 128 µg/mL (≈ 418 µM); MIC (Saccharomyces cerevisiae [10]): 128 µg/mL (≈ 418 µM); MIC (Saccharomyces cerevisiae [11]): 2 µg/mL (≈ 6.53 µM); MIC (Saccharomyces cerevisiae [12]): 8 µg/mL (≈ 26.1 µM); MIC (Saccharomyces cerevisiae [13]): 128 µg/mL (≈ 418 µM)
COc1ccc(N(C(=O)Nc2cccc(C#N)c2)C(C)c2nc3ccccc3c(=O)n2N2CCN(C)CC2)c(OC)c1 (configuration not stated)	32	32	
COc1ccc(N(C(=O)Nc2ccc(F)cc2)C(C)c2nc3ccc(Cl)cc3c(=O)n2N2CCN(C)CC2)c(OC)c1 (configuration not stated)	0.25	2	
COc1ccc(N(C(=O)Nc2ccc(F)cc2)C(C)c2nc3cccc(F)c3c(=O)n2N2CCN(C)CC2)c(OC)c1 (configuration not stated)	8	8	
COc1ccc(N(C(=O)Oc2ccc(Cl)cc2)C(C)c2nc3ccccc3c(=O)n2N2CCN(C)CC2)c(OC)c1 (configuration not stated)	32	32	
